esBAF inh: Bmi1 luciferase reporter increase in mESCs, primary screen, esBAF inhibitor project, mouse ES cells, Bmi1 luciferase knock-in, single point. 24 h; 100% = twice the neutral-well signal. reporter increase, % at 12.5 µM. 2% of 350,000 active; in the data active means activation above about 40%; inconclusive means no clear call, values can overlap the other calls;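 further: 0% = median of the plate's neutral control wells and 100% = double that signal; a rise in the Bmi1 reporter signal indicates esBAF inhibition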
Vif inh: HIV Vif self-association inhibitors, primary screen, imaging, HEK293T, single point; 0.35% of 340,000 active; HEK293T cells, Vif self-association by quenched fluorescence, 24 h; inhibition, % at 7.49 µM; in the data active means inhibition above about 50%, passing the limit was not always enough; inconclusive means no clear call, values can overlap the other calls; inactive means below about 31%
XiGFP reactiv: activators of inactive X chromosome reactivation, primary screen, imaging, XiGFP fibroblasts, GFP high-content imaging, set 2 | 0.055% of 360,000 active | activation, % at 7.58 µM | XiGFP mouse fibroblasts, % GFP-positive cells imaging, 3 d; cells co-treated with 5-aza-dC sensitizer; scaled so ellipticine positive control = 100%;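 active means mean normalized replicate activation at least 10% and every replicate at or above 10%; inconclusive means only one of the two criteria met; inactive means mean below 10% and not all replicates reach 10%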;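 further: 0% = median of on-plate neutral control wells and 100% = ellipticine 6 µM median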
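Material: SV40-immortalized XiGFP fibroblast cells, line 68-5-11 | Buffer or medium: DMEM containing 5-aza-dC | Dosing: One concentration, pinned | Times: 3 d treatment, 15 min room-temperature fixation | Controls: Ellipticine 6 µM positive control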
MITF TRPM1 HTS: activators of MITF-driven TRPM1 promoter reporter, primary screen, cell-based, SK-MEL-5, luciferase, single point; SK-MEL-5 TRPM1-promoter luciferase, 24 h; % of positive control, neutral wells = 0; activation, % at 12.5 µM; 0.75% of 300,000 active;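 active means mean activation of at least 80% with every replicate also reaching 80%; inconclusive means mean reaches 80% but some replicate falls short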;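 further: 0% = neutral control wells and 100% = parthenolide positive control wells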
Wnt bcat act: Wnt/beta-catenin pathway activators, primary screen, cell-based, plate reader, single point. Wnt/beta-catenin reporter cell assay, activator. activation, % at 9.35 µM. 1.2% of 300,000 active. AID 743398, 2014; in the data active means activation above about 30%, passing the limit was not always enough; inconclusive means no clear call, values can overlap the other calls;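 further: 0% = neutral control wells and 100% = positive control wells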
Active calls of the source: *; i = inactive; ? = inconclusive; nt = not tested or not shown. Hits are enriched below; roughly 2.6% of the tested compounds scored in any of these assays.

SMILES	esBAF inh	Vif inh	XiGFP reactiv	MITF TRPM1 HTS	Wnt bcat act
N#C/C(=C(/O)CN1CCN(c2ccccc2F)CC1)c1nc(-c2ccc(Cl)cc2)cs1	-1	-7	nt	-9	-2
C[C@@H]1CN([C@H](C)CO)C(=O)Cc2cc(NC(=O)c3ccncc3)ccc2O[C@H]1CN(C)CC1CC1	0	nt	0	nt	nt
Cc1ccc(NC(=O)c2ccc(N3C(=O)C4CC=C(Cl)CC4C3=O)cc2)cc1 (configuration not stated)	-1	-4	nt	-4	1
CCOc1ccc(C(=O)/C=C/c2ccccc2C(F)(F)F)cc1	21	1	nt	4	-9
COc1ccc(C(c2c(O)ccc3ccccc23)N2CCOCC2)c(OC)c1 (configuration not stated)	nt	2	nt	nt	76*
Cc1ccn(CC(=O)NC2CC(C)(C)Cc3c2cnn3-c2ccc(F)cc2)n1 (configuration not stated)	42*	-4	0	61	-2
O=c1[nH]c(COc2ccc(Cl)cc2Cl)nc2ccccc12	73*	4	0	79	-2
Cc1nn(CC2CC2)c(=O)n1-c1ccccc1F	0	7	0	-6	0
O=C(NNC(=O)c1ccccc1F)c1cccc(-n2cccc2)c1	45*	nt	0	39	-3
CC(=O)N=C(N)Sc1nc2ccccc2[nH]1	69*	-2	nt	nt	61*
c1ccc(OCCSc2nc3ccccc3o2)cc1	87*	-1	nt	50	nt
CC(C)(C)C1CCc2c(sc3c2C(=O)NC(c2ccco2)N3)C1 (configuration not stated)	23	nt	nt	95*	1
COc1ccc(C2=NN(S(=O)(=O)c3ccccc3)C(c3ccccc3)C2)cc1 (configuration not stated)	9	-8	0	3	4
COc1ccc(/C=C/C(=O)Nc2ccc3c(c2)CCC3)cc1OC	47*	-6	0	29	nt
C=C1CCC2C(C)(C)[C@H](O)CC[C@@]2(C)[C@@H]1COc1cc(=O)oc2ccccc12 (some centres not stated)	-1	1	nt	15	nt
O=C(NCCOc1ccccc1)c1ccc2c(c1)OCO2	-70	nt	nt	-56	nt
CCS(=O)(=O)NCC[C@@H]1CC[C@@H](NC(=O)C2CCC2)[C@@H](CO)O1	-3	nt	0	nt	nt
C[C@H]1CCCCO[C@H](CN(C)Cc2ccc(Cl)c(Cl)c2)[C@@H](C)CN([C@@H](C)CO)C(=O)c2cc(NC(=O)NC3CCCCC3)ccc2O1	3	nt	-1	nt	nt
Cc1cc2ncc(-c3ccccc3)nc2cc1C	-12	-1	0	37	45*
CC1(C(=O)OCC(=O)c2c[nH]c3ccccc23)CC1(Cl)Cl (configuration not stated)	46*	1	nt	96*	nt
COc1ccc(NC(=O)N(C)C[C@H]2Oc3c(NC(=O)CCCCCC(=O)Nc4ccccc4N)cccc3C(=O)N([C@H](C)CO)C[C@H]2C)cc1	nt	nt	0	nt	nt
O=C1NC(c2ccccc2Br)=N/C1=C\c1ccco1	nt	-10	0	46	70*
O=C(NCCc1ccc(F)cc1)c1cccc(NC(=O)c2ccccc2)c1	65*	-2	0	18	5
Cc1ccc(/C=C2/CNC/C(=C/c3ccc(C)cc3)C2=O)cc1	2	120*	0	-90	-5
O=C(c1cccnc1)N1CC2(C1)[C@H](c1ccccc1)[C@@H](CO)N2Cc1ccc(Cl)cc1	nt	nt	0	nt	nt
SMILES	esBAF inh	Vif inh	XiGFP reactiv	MITF TRPM1 HTS	Wnt bcat act
O=C(Cn1ccc([N+](=O)[O-])n1)N1CCCc2ccccc21	9	13	nt	14	32*
Clc1ccc(-c2nnc(-c3ccc(Br)o3)o2)c(Cl)c1	38	2	nt	126*	nt
Cc1ccnc(NC(=O)Nc2ccc(F)cc2)c1	nt	7	nt	42	nt
COc1ccccc1OCCCC(=O)Nc1nccs1	82*	-5	0	59	6
CCCCNC(=O)C1CCN(Cc2ccc(OCc3ccccc3)cc2)CC1	51*	22	nt	77	nt
CC(C)(C)C(=O)Nc1ccc(C(=O)COC(=O)C2CC2)cc1	60*	0	0	76	1
COc1ccc2c3c([nH]c2c1)[C@@H](CO)N(C(=O)c1cccnc1)CC31CCN(C(=O)NC(C)C)CC1	nt	nt	0	nt	nt
COc1ccccc1NC(=O)c1ccc2c(c1)OCO2	14	0	0	nt	12
O=c1oc2ccccc2cc1-c1csc(NN=C2CCCCC2)n1	66*	-5	nt	77	nt
Cc1ccc(Nc2nc(N)nc(CSC(=S)N3CCOCC3)n2)cc1	-12	-6	nt	nt	nt
Nc1ccc2cc3ccccc3cc2c1	49*	i	nt	?	9
Cc1noc(C)c1NC(=O)N(C)C[C@@H]1OCCCC[C@H](C)Oc2ccc(NC(=O)Nc3cccc4ccccc34)cc2C(=O)N([C@H](C)CO)C[C@@H]1C	9	nt	-1	nt	nt
CCOc1ccc(NC(=O)CSc2nccn2C)cc1	?	13	nt	56	6
CC(C)COC(=S)Nc1ccccc1	59*	nt	nt	50	nt
CNC[C@H]1Oc2ccc(NC(=O)Nc3cccc4ccccc34)cc2CC(=O)N([C@H](C)CO)C[C@@H]1C	-6	nt	-1	nt	nt
Cc1onc(-c2c(Cl)cccc2Cl)c1NC(=O)N(C)N	0	6	0	2	-1
C[C@H](CO)N1C[C@H](C)[C@H](CN(C)Cc2ccccc2)Oc2ccc(NS(=O)(=O)c3cccs3)cc2C1=O	-2	nt	0	nt	nt
Cc1ccc(-c2nc3ccccc3[nH]2)cc1NC(=O)/C=C/c1ccco1	23	5	nt	44	nt
Cc1ccc(-c2nc(-c3cccnc3)no2)c(C)c1	44*	1	nt	nt	nt
CO[C@@H]1CN(C)C(=O)c2ccc(NC(=O)Nc3ccc4c(c3)OCO4)cc2OC[C@H](C)NC[C@@H]1C	60*	nt	0	nt	nt
O=C(COc1cc(Cl)c(Cl)cc1Cl)Nc1cccc(O)c1	nt	6	0	139*	45*
Cc1ccccc1NC(=O)C1COc2ccccc2O1 (configuration not stated)	3	4	0	5	7
Cc1ccc2sc(-c3ccc(NC(=O)CCN4C(=O)c5ccccc5C4=O)cc3)nc2c1	nt	nt	0	nt	73*
Cc1cc(C)c2c(N)c(C(=O)Nc3ccccc3Cl)sc2n1	nt	-4	0	nt	0
CCC1=NN(C(=O)c2ccccc2Br)C(O)(c2ccc(Br)cc2)C1 (configuration not stated)	nt	-3	0	-6	-2
CNC[C@H]1Oc2ccc(NC(=O)CCC(F)(F)F)cc2CC(=O)N([C@H](C)CO)C[C@@H]1C	2	nt	0	nt	nt
COc1ccc2cc(C3=CC(=O)CC(C)(C)C3=O)ccc2c1	124*	2	1	nt	0
Cc1cc(C)nc(N/N=C/c2cc3c(cc2[N+](=O)[O-])OCO3)n1	nt	16	0	-10	56*
Cc1ccc(NCc2ccccc2O)cc1	49*	3	nt	56	nt
COc1cc(/C=C(\C#N)C(=O)NCC2CCCO2)ccc1O (configuration not stated)	nt	17	0	36	-1
